# High-throughput results deposited in PubChem by Broad Institute.
# DENV2 CPE rescue: inhibitors of DENV2 cytopathic effect; CPE inhibition, % at 9.99 µM; 1.7% of 350,000 active; DENV2-infected cells, cytopathic effect rescue, plate reader; in the data active = CPE inhibition above about 20%, passing the limit was not always enough; inconclusive = no clear call, values can overlap the other calls; tested in BHK-21 cells;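 also: 0% = median of neutral control wells and 100% = median of positive control wells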
# GSIS activator: GLuc luminescence reporter in INS-1E cells, primary screen for activators of glucose-dependent secretion of insulin; INS-1E GLuc reporter insulin secretion, 2-3 h; activation, % at 16.6 µM; 0.61% of 370,000 active;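 active = lowest replicate activation of at least 40%, so every replicate reaches that level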;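 also: 0% = median of neutral control wells and 100% = median of IBMX positive control wells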
# CFTR F508del cor: correctors of CFTR F508del function in bronchial epithelial cells; activity (quench increase), % at 7.58 µM; 0.36% of 350,000 active; CFBE cells, YFP halide quenching; stimulated with forskolin plus potentiator P3; % fluorescence drop versus neutral controls;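 active = mean added fluorescence quench of at least 8% versus neutral control, with both replicates also reaching 8%; inconclusive = only one of the mean or replicate conditions met; inactive = mean below 8% and not both replicates reaching 8%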;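 also: cells transiently co-express mutant CFTR-F508del with the halide-sensitive YFP; corrector assay measuring rescue of mutant channel to the surface after 24 h compound exposure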
# ERAP1 HTS inh: inhibitors of human ERAP1 aminopeptidase | AID 652197 | inhibition, % at 10.7 µM | 0.15% of 340,000 active | recombinant ERAP1, Leu-AMC fluorescence, 60 min | Q9NZ08;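 active = mean replicate inhibition of at least 30%, or all replicates individually reaching that 30% level; inactive = mean below 30% and not every replicate reaching it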;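 also: 0% = neutral control wells and 100% = L-leucinethiol positive control wells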
# E-sel inducer: E-selectin induction on HUVECs; AID 686992; activation, % at 7.58 µM; HUVEC E-selectin immunofluorescence imaging; normalized: neutral wells 0, TNF-alpha wells 100; 0.37% of 260,000 active;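 active = mean E-selectin-positive cell signal at least 10% of the positive control, reached in at least 60% of replicates, without over 20% cell loss; inconclusive = no rule given, readout overlaps actives, possibly toxicity-flagged; inactive = the rest, including those meeting only one limit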
# Target sequence (P16581 whole entry, looked up): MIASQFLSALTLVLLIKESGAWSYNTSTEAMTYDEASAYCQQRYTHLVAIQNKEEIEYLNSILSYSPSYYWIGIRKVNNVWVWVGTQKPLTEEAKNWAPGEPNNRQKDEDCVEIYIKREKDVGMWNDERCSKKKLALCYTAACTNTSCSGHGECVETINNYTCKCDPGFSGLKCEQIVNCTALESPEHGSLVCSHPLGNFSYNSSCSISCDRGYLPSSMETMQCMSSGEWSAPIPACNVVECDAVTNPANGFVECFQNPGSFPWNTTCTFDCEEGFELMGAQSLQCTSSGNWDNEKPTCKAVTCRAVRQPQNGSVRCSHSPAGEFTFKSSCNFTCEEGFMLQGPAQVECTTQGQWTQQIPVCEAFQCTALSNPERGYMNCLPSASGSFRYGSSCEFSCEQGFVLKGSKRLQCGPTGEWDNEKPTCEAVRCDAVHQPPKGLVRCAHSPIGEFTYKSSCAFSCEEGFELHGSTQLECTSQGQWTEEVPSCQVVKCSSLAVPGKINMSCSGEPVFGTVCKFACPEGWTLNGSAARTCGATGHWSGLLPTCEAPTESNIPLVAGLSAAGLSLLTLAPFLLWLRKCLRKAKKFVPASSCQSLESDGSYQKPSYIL
#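 Assay system: HUVEC primary endothelial cells. Input: 3,000 HUVEC seeded per well. Doses: one compound dose added by pin transfer. Read-out basis: % PE-positive cells. Benchmarks: TNF-alpha high, DMSO low. Detection: immunofluorescence imaging. Buffer or medium: EGM-2, gelatin.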
# miR122 inh: miR-122 inhibition in Huh7 cells; Huh7 miR-122 Renilla luciferase sensor, 48 h; neutral wells = 0, positive control = 100; activation (reporter increase), % at 12.5 µM; 0.3% of 340,000 active;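 active = mean replicate activation score at least 90 and every replicate individually at or above 90; inconclusive = only one of the two criteria met; inactive = neither criterion met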;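 also: higher luciferase means less miR-122 activity so hits act as miR-122 inhibitors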
# * marks the source's active call; other numbers are inactive results; ? = inconclusive; . = not tested or not shown; ! = not active in a repeat; [ ] = another dose, or the depositor's remark. A selection: hits, their analogues and other compounds. The true share with any hit is near 2.6%.
SMILES,DENV2 CPE rescue,GSIS activator,CFTR F508del cor,ERAP1 HTS inh,E-sel inducer,miR122 inh
C[C@@H]1CN([C@H](C)CO)C(=O)c2cc(C3=CCCCC3)cnc2O[C@H]1CN(C)C(=O)CN1CCOCC1,7,171*,-2,0,0,.
COc1ccccc1CCNS(=O)(=O)CCNC(=O)c1ccc2c(c1)OCO2,40*,8,-1,-2,3,-2
C[C@@H]1CN([C@H](C)CO)C(=O)c2cccc(NC(=O)Nc3cccc4ccccc34)c2O[C@@H]1CN(C)S(=O)(=O)c1cn(C)cn1,-14,3,1,2,0,0[16.7 µM]
CC(C)NC(=O)c1ccc(COc2cccc3ccccc23)o1,6,-37,9.8*,2,0,0
COc1ccccc1C(=O)N1C[C@H]2[C@@H](c3ccccc31)[C@H](CO)N2C(=O)C1CCCC1,4,-9,5,2,0,-20[16.7 µM]
C[C@H](CO)N1C[C@H](C)[C@@H](CN(C)Cc2ccc(C(F)(F)F)cc2)Oc2ccc(NS(=O)(=O)c3ccc(F)cc3)cc2C1=O,7,-24,1,2,0,-2[16.7 µM]
O=C1Nc2ccc([N+](=O)[O-])cc2OC1CCN1CCN(Cc2ccc3c(c2)OCO3)CC1 (stereo unspecified),1,-25,-2,2,-1,153*
CCN(CC)S(=O)(=O)c1ccc(N2CCOCC2)c(NC(=O)c2ccccc2)c1,26*,-3,1,-1,.,.
CC(C)c1c(O)ccc2c1CC[C@H]1C(C)(C)CCC[C@]21C,0,.,9.0*,0,3,27
Cc1cc(C(=O)Nc2ccc3c(c2)C(=O)N(C)[C@H]2CC[C@@H](CC(=O)NC4CCCC4)O[C@@H]2CO3)no1,17,1,6,2,0,0[16.7 µM]
COCC(=O)N1CC2(C1)[C@H](c1ccc(C3=CCCC3)cc1)[C@@H](CO)N2C(=O)COC,2,36,-3,0,0,.
CCOC(=O)c1c(NC(=O)C2c3ccccc3Oc3ccccc32)sc(C(C)=O)c1C,-2,9,11*,-1,.,-1
COc1ccc(S(=O)(=O)Nc2ccc3c(c2)C(=O)N([C@@H](C)CO)C[C@H](C)[C@H](CN(C)C(=O)CCC(F)(F)F)OCCCC[C@@H](C)O3)cc1,-5,-10,0,2,0,4[16.7 µM]
CCCN1C(=O)C(O)(CC(=O)c2cccc(OC)c2)c2ccccc21 (stereo unspecified),.,-28,.,.,.,1
O=C(O)CSc1nnc(NC(=O)CN2CCOCC2)s1,4,96*,2,2,0,-5
Cc1c(OCC(=O)NCCN2CCOCC2)ccc2c3c(c(=O)oc12)CCC3,-1,-4,11*,-6,.,-7
C=CCN1C(=O)[C@]2(CCS(=O)(=O)c3ccccc3)N=C(c3ccc(OCCCO)cc3)O[C@@H]2c2ccccc21,.,.,0,.,.,.
CCCCCNC(=O)c1ccc(NS(=O)(=O)c2ccc3[nH]c(=O)[nH]c3c2)cc1,0,15,1,0,0,-2
CC(=O)N(C)C[C@@H]1Oc2ncc(C#CC3(O)CCCC3)cc2C(=O)N([C@H](C)CO)C[C@H]1C,-4,3,-4,-1,0,-2[16.7 µM]
O=c1c2ccc(F)cc2sn1-c1ccccc1,1,128*,-4,.,.,-4
C[C@@H]1CCCCO[C@H](CN(C)Cc2ccc(C(F)(F)F)cc2)[C@@H](C)CN([C@@H](C)CO)C(=O)c2cc(NC(=O)CCC(F)(F)F)ccc2O1,21*,-22,-1,-2,1,2[16.7 µM]
C[C@H]1CN([C@@H](C)CO)C(=O)c2cccc(NC(=O)C3CCCCC3)c2O[C@@H]1CN(C)Cc1ccc2c(c1)OCO2,.,1,-2,.,0,15[16.7 µM]
CC[n+]1ccccc1/C=C1\Sc2ccc(C)cc2N1C,-1,-60,1,74*,0,.
O=C(NC1CCCC1)c1cc(-c2ccccc2Cl)on1,-5,-8,0,-5,.,2
C[C@@H]1CN([C@H](C)CO)C(=O)c2cc(NS(=O)(=O)c3cccs3)ccc2O[C@H]1CN(C)S(C)(=O)=O,-3,5,0,-3,33*,-8[16.7 µM]
SMILES,DENV2 CPE rescue,GSIS activator,CFTR F508del cor,ERAP1 HTS inh,E-sel inducer,miR122 inh
C[C@@H]1CN([C@@H](C)CO)C(=O)Cc2cc(N(C)C)ccc2O[C@@H]1CN(C)Cc1ccc(C(F)(F)F)cc1,27*,-24,3,0,-11,-3[16.7 µM]
COc1cc(CN2CC3(CCN(S(=O)(=O)c4cn(C)cn4)CC3)c3c(n(C)c4cc(OC)ccc34)[C@@H]2CO)cc(OC)c1,0,8,1,0,0,.
CCCOC(=O)N[C@@H]1C(=O)N2C(C(=O)OCCC)=C(C)CS[C@H]12,-3,-13,0,3,.,-6
CC(=O)N1CC(=O)N2[C@@H](CO)[C@H](c3ccc(-c4ccc(C)cc4)cc3)[C@@H]2C1,2,1,0,0,0,.
CN(C)C(=O)c1cc2c(c(-c3cccc(C4=CCCCC4)c3)n1)[C@H](CCO)N([S@@](=O)C(C)(C)C)C2,.,4,.,.,.,.
CC1CCN(C(=O)CSc2nnc(-c3ccccc3F)o2)CC1,11,63*,1,1,.,1
C[C@@H]1CN([C@@H](C)CO)C(=O)c2cc(NC(=O)Cc3ccccc3)ccc2O[C@@H](C)CCCCO[C@@H]1CN(C)Cc1ccc(C(=O)O)cc1,-11,17,0,-1,0,4[16.7 µM]
COc1ccc(C2=NN(C(C)=O)C(c3cccs3)C2)cc1OC (stereo unspecified),2,76*,6,2,.,-8
CC(C)CC#Cc1ccc([C@H]2[C@H]3CN(C(=O)c4ccc5c(c4)OCO5)CC(=O)N3[C@H]2CO)cc1,.,7,.,.,.,.
CN1C(=O)c2cc(NC(=O)c3cccs3)ccc2OC[C@@H]2O[C@@H](CC(=O)NCC3CC3)CC[C@H]21,-2,8,1,.,0,8[16.7 µM]
CC(=O)NC[C@H]1[C@H](c2ccc(-c3ccccc3F)cc2)[C@H](CO)N1C(=O)C1CC1,53*,-6,-1,-4,0,-7[16.7 µM]
C[C@@H]1CN([C@H](C)CO)C(=O)c2cccc(NC(=O)NC3CCCCC3)c2O[C@H]1CN(C)Cc1ccc(Cl)c(Cl)c1,-8,-7,-1,-2,-1,118*[16.7 µM]
CC(C)C#Cc1ccc([C@@H]2[C@@H](CO)N3C(=O)CN(S(=O)(=O)c4ccccc4)C[C@@H]23)cc1,-2,-12,12*,2,0,.
O=C(N[C@@H]1CC[C@H](CCNS(=O)(=O)c2ccc(F)cc2)O[C@@H]1CO)C1CCOCC1,?,0,1,-5,-2,6[16.7 µM]
Cc1cccc(-c2ccc([C@@H]3[C@@H](CO)N4C(=O)CN(C(=O)c5cccnc5)C[C@H]34)cc2)c1,21*,8,0,0,0,.
O=C(NCc1ccncn1)[C@@H]1[C@@H](CO)[C@@H]2Cn3c(ccc(-c4ccccc4)c3=O)[C@@H]2N1CC1CC1,6,-4,-3,-5,-1,1[16.7 µM]
Cc1ccc(-c2ccc3c(c2)O[C@@H](CN(C)Cc2ccc(F)cc2)[C@@H](C)CN([C@@H](C)CO)S3(=O)=O)cc1,-15,-31,3,3,0,-4[16.7 µM]
N#Cc1cc(Br)ccc1N=C1CCCN1c1ccccc1,24*,-2,0,7,.,0
